According to publication PMC4303589 (Molecular and cellular biochemistry, 2014):

Target: T1, SvAS (fused anthranilate synthase, SvTrpEG) (Streptomyces venezuelae, UniProt O30589)
T1 sequence (O30589 1-623): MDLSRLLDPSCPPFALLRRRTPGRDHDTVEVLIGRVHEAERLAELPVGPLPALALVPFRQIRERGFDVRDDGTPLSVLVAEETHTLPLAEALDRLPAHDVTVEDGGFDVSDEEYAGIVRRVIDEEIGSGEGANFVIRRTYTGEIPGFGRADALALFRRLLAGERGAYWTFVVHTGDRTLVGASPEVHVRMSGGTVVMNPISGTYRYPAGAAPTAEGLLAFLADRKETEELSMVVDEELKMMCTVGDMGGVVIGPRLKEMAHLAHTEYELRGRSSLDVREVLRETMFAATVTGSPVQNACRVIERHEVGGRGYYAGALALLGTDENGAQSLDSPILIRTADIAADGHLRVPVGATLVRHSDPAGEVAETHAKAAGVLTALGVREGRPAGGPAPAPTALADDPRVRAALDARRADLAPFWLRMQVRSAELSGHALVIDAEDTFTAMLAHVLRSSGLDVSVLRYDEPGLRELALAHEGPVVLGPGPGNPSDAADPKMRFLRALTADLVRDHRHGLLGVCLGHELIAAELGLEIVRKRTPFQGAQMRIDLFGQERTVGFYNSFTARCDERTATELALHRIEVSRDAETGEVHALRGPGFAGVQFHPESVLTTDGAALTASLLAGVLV
Type: biochemical
Procedure, shortened: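 His-tagged SvAS expressed in E. coli BL21(DE3)pLysS and purified on Ni-NTA. Assays at 30°C in 50 mM Tricine pH 7.5 with 12.5 mM MgCl2, 10 μg enzyme, 20 mM glutamine (saturating), 0.39–100 μM chorismate, and 2.5, 5, 10 or 20 μM test compound. Anthranilate fluorescence (ex 315/em 395 nm) converted via standard curve. Lineweaver-Burk plot assigned inhibition type; Ki from fit to that equation.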

- Ki: 11.1 ± 0.1 µM
SMILES: N[C@@H](Cc1c[nH]c2ccccc12)C(=O)O [tryptophan]
